Laboratory results published in ChEMBL document CHEMBL1772940, “Design and synthesis of potent and selective aldose reductase inhibitors based on pyridylthiadiazine scaffold” (Eur J Med Chem, 2011).

Legend:
[1] = biological target: Aldo-keto reductase family 1 member B1 (Rattus norvegicus, UniProt P07943); assay: Inhibition of Wistar rat lens aldose reductase 2 by spectrophotometric analysis
Method in brief: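 Partially purified lens enzyme (homogenized in cold water, centrifuged 30 min at 0–4 °C, ammonium sulfate 40/50/75% cuts). Mix without DL-glyceraldehyde was preincubated 10 min at 32 °C; the NADPH drop was read at 340 nm at 32 °C in pH 6.2 phosphate, with the substrate-free rate subtracted. At least four concentrations (10^-4–10^-8 M), triplicate; IC50 from log concentration-response regression.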

[2] = tested on: Aldehyde reductase AKR1A1 (Rattus norvegicus); assay: Inhibition of Wistar rat kidney aldehyde reductase at 50 uM by spectrophotometric analysis

| SMILES | IC50 [1] | inhibition [2] |
| --- | --- | --- |
| Cc1cnc2c(c1)S(=O)(=O)N(Cc1ccc(Br)cc1F)CN2CC(=O)O | 127 nM | 24.6% |
| Cc1cnc2c(c1)S(=O)(=O)N(Cc1cc(F)c(F)cc1F)CN2CC(=O)O | 84 nM | 35.4% |
| O=C(O)CN1CN(Cc2ccc(C(F)(F)F)cc2)S(=O)(=O)c2cc(Br)cnc21 | 965 nM | 43.3% |
| O=C(O)CN1CN(Cc2cc(F)c(F)cc2F)S(=O)(=O)c2cc(Cl)cnc21 | 38 nM | 36.5% |
| O=C(O)CN1CN(Cc2ccc(Br)cc2F)S(=O)(=O)c2cc(Br)cnc21 | 69 nM | 44.9% |
| Cc1cnc2c(c1)S(=O)(=O)N(Cc1cccc([N+](=O)[O-])c1)CN2CC(=O)O | 143 nM | 23.2% |

Continued by falling IC50 [1], values first:

| IC50 [1] | inhibition [2] | SMILES |
| --- | --- | --- |
| 11300 nM | 27.9% | COc1ccc(CN2CN(CC(=O)O)c3ncc(Br)cc3S2(=O)=O)cc1 |
| 6540 nM | 32.3% | COc1ccc(CN2CN(CC(=O)O)c3ncc(Cl)cc3S2(=O)=O)cc1 |
| 6270 nM | 17.7% | COc1ccc(CN2CN(CC(=O)O)c3ncc(C)cc3S2(=O)=O)cc1 |
| 1010 nM | 42.3% | O=C(O)CN1CN(Cc2ccc(C(F)(F)F)cc2)S(=O)(=O)c2cc(Cl)cnc21 |
| 1000 nM | 20.5% | Cc1cnc2c(c1)S(=O)(=O)N(Cc1ccc(C(F)(F)F)cc1)CN2CC(=O)O |
| 98 nM | 31.5% | O=C(O)CN1CN(Cc2cccc([N+](=O)[O-])c2)S(=O)(=O)c2cc(Br)cnc21 |
| 93 nM | 40.2% | O=C(O)CN1CN(Cc2cccc([N+](=O)[O-])c2)S(=O)(=O)c2cc(Cl)cnc21 |
| 66 nM | 44.2% | O=C(O)CN1CN(Cc2cc(F)c(F)cc2F)S(=O)(=O)c2cc(Br)cnc21 |
| 44 nM | 36.6% | O=C(O)CN1CN(Cc2ccc(Br)cc2F)S(=O)(=O)c2cc(Cl)cnc21 |
